In ChEMBL document CHEMBL1250442, “Inhibiting gene expression at transcription start sites in chromosomal DNA with antigene RNAs” (Nat Chem Biol, 2005):
The source made the active and inactive calls. No cut-off for these calls is given here.

What was measured:
T47D [1] = test: Inhibition of major vault protein expression in human T47D cells at 100 nM by syber green assay; type: functional, cell-based
T47D [2] = test: Inhibition of PR-A mRNA gene expression in human T47D cells at 100 nM by syber green assay; type: functional
Procedure, shortened: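 T47D cells plated at 80,000/well without antibiotics two days before Oligofectamine transfection with agRNA duplex (25 or 100 nM final); medium changed at 24 h, harvest day 5 unless stated otherwise. TRIzol total RNA; PR mRNA by real-time PCR with SYBR Green: 50 °C 2 min, 95 °C 10 min, 40 cycles 95 °C 15 s/60 °C 1 min.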

T47D [3] = test: Inhibition of PR-A gene expression in human T47D cells at 25 nM by syber green assay in presence of 10 nM estradiol; type: functional, cell-based
T47D [4] = test: Inhibition of PR-B mRNA gene expression in human T47D cells at 100 nM by syber green assay; type: functional
Procedure, shortened: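 T47D cells in RPMI-1640 with 10% FBS, NEAA, insulin, 37 °C, 5% CO2. Plated two days before transfection without antibiotics. Oligofectamine-mediated duplex RNA transfection at 100 nM final, medium changed at 24 h, harvest five days post-transfection. Total RNA extracted with TRIzol. hPR mRNA quantified by SYBR Green qPCR: 50 °C 2 min, 95 °C 10 min, then 40 cycles of 95 °C 15 s / 60 °C 1 min.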

T47D [5] = test: Inhibition of PR-B gene expression in human T47D cells at 25 nM by syber green assay in presence of 10 nM estradiol; type: functional, cell-based

For `Cc1cn(CC(=O)N(CCNC(=O)CN(CCNC(=O)CN(CCNC(=O)CN(CCNC(=O)CN(CCNC(=O)CN(CCNC(=O)CN(CCNC(=O)CN(CCNC(=O)CN(CCNC(=O)CN(CCNC(=O)CN(CCNC(=O)CN(CCNC(=O)CN(CCNC(=O)CN(CCNC(=O)CN(CCNC(=O)CN(CCNC(=O)CN(CCNC(=O)CN(CCNC(=O)CN(CCNC(=O)CN(CCNC(=O)CN)C(=O)Cn2cnc3c(N)ncnc32)C(=O)Cn2cnc3c(=O)[nH]c(N)nc32)C(=O)Cn2cnc3c(=O)[nH]c(N)nc32)C(=O)Cn2ccc(N)nc2=O)C(=O)Cn2cnc3c(N)ncnc32)C(=O)Cn2cnc3c(=O)[nH]c(N)nc32)C(=O)Cn2cnc3c(=O)[nH]c(N)nc32)C(=O)Cn2cnc3c(=O)[nH]c(N)nc32)C(=O)Cn2ccc(=O)[nH]c2=O)C(=O)Cn2cnc3c(=O)[nH]c(N)nc32)C(=O)Cn2cnc3c(N)ncnc32)C(=O)Cn2cnc3c(=O)[nH]c(N)nc32)C(=O)Cn2cnc3c(N)ncnc32)C(=O)Cn2cnc3c(=O)[nH]c(N)nc32)C(=O)Cn2ccc(=O)[nH]c2=O)C(=O)Cn2ccc(=O)[nH]c2=O)C(=O)Cn2ccc(N)nc2=O)C(=O)Cn2ccc(N)nc2=O)C(=O)Cn2ccc(N)nc2=O)CC(=O)NCCN(CC(=O)NCC(=O)O)C(=O)Cn2cc(C)c(=O)[nH]c2=O)c(=O)[nH]c1=O`, the inhibition (T47D [1]) was “Active”, the inhibition at 0.1 µM (T47D [2]) was 81% and the inhibition (T47D [3]) was “Active”. For the same compound, the inhibition at 0.1 µM (T47D [4]) was 81% and the inhibition (T47D [5]) was “Active”.
